The list is not random: actives were taken first. Their share in the collection is about 1.5%.
PKA-R2B activ: PKA-R2B complex activation. P22694+P31323. PKA-R2B holoenzyme dissociation, Cy5-IP20 fluorescence polarization; R2B truncated from residue 108, S112A mutant; 0% DMSO only, 100% 113 µM cGMP. activation, % at 11.4 µM. 340,000 tested, 0.079% active. AID 504700;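 active means activation above a cutoff set at the mean over all compounds plus 3 SD, cut at about 18% in these data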;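 further: higher means more holoenzyme dissociation and a rise in polarization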
PKA-R1A act: activates the PKA-R1A holoenzyme complex | P00514+P68181 | PKA-R1A dissociation, Cy5-IP20 fluorescence polarization; scaled: DMSO 0%, 113 µM cGMP 100% | activation, % at 11.4 µM | 340,000 tested, 0.083% active | AID 504707;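 active means percent activation above the mean of all tested compounds plus 3 SD, cut at about 19% in these data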;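 further: higher means more PKAc released from R1A so a rise in polarization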
H9c2 protect: modulators protecting cardiomyocytes from myocardial damage. H9c2 cardiomyocytes, H2O2 injury protection, ATPLite, 2 h. AID 588492. protection from H2O2 cell death, % at 20 µM. 360,000 tested, 0.63% active;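 active means compounds giving at least 50% protection of heart cells from peroxide-induced death in the single-dose screen, raw or plate-pattern-corrected value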
Rin1 Abl inh: human Rin1-Abl interaction inhibition; TR-FRET Rin1/Abl binding, biochemical; inhibition, % at 7.35 µM; 360,000 tested, 0.4% active; in the data active means inhibition above about 5%, passing the limit was not always enough
Target sequence (P00519 whole entry, looked up): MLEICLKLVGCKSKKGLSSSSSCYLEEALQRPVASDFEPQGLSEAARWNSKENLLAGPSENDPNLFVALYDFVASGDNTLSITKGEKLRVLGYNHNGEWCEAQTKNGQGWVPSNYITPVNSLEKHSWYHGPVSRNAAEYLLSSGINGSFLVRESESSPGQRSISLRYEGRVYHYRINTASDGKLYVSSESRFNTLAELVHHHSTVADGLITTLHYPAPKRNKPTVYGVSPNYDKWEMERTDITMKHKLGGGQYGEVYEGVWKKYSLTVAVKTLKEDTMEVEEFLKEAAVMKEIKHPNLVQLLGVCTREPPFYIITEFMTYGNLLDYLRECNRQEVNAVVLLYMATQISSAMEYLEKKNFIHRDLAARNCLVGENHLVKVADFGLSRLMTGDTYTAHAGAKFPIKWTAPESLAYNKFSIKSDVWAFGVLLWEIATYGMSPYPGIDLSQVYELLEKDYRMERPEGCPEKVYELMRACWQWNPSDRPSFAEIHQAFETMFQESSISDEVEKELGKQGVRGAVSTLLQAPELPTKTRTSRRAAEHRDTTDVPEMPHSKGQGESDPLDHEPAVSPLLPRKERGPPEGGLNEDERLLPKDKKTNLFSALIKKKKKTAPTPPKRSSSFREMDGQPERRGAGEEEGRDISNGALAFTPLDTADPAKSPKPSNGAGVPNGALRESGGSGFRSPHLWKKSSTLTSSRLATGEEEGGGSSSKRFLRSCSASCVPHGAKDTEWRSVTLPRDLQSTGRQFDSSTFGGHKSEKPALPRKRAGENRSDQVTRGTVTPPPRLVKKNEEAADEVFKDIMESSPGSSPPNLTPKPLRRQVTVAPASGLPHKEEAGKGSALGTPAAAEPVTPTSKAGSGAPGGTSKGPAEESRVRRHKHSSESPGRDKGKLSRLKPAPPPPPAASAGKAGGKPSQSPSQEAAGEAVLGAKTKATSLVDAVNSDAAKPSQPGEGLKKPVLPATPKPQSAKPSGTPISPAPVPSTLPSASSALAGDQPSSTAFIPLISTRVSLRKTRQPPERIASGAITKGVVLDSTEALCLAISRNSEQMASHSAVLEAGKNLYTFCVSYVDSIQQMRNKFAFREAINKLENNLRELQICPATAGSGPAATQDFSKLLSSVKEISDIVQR
Target sequence (Q13671 whole entry, looked up): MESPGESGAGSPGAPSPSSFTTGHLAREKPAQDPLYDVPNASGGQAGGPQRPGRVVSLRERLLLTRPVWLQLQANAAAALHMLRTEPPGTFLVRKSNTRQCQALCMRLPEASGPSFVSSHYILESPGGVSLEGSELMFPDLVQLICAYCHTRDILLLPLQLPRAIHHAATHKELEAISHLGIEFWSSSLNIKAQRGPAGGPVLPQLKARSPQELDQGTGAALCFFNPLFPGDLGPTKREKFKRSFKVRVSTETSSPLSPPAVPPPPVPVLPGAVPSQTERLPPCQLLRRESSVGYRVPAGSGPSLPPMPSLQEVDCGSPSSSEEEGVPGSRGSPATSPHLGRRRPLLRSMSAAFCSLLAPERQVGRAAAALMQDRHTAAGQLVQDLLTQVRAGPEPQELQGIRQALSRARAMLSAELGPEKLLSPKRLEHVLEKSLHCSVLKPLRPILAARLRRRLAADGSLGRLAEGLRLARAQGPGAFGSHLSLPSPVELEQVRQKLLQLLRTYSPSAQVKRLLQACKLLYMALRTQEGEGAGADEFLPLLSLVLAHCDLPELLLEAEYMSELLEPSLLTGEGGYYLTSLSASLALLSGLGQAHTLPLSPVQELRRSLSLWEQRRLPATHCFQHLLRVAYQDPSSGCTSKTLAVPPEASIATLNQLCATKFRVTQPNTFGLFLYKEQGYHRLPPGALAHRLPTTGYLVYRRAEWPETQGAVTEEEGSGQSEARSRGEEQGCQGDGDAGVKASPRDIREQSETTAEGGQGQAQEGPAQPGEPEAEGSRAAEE
Tb MetRS inh: blocks T. brucei methionyl-tRNA synthetase activity; inhibition, % at 11.9 µM; AID 624268; purified T. brucei MetRS, ATP depletion, Kinase-Glo luminescence; 360,000 tested, 0.4% active;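 active means inhibition above a per-plate cutoff of the control wells' mean inhibition plus 3 SD, cut at about 5.5% in these data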
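Test system: purified T. brucei MetRS enzyme. Also added: ATP, methionine and E. coli bulk tRNA substrates. Compound: 11.9 µM single point. Schedule: 15 min enzyme-compound preincubation, 2 h reaction, 10 min detection, 25 °C. Signal: luciferase luminescence of residual ATP, Kinase-Glo. Evaluation: percent inhibition versus plate control medians. Controls: DMSO wells, low control.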
Numbers stand for hits; – = inactive; · = no result shown.

SMILES	PKA-R2B activ	PKA-R1A act	H9c2 protect	Rin1 Abl inh	Tb MetRS inh
CC1CCN(Cc2c(C(=O)N/N=C/c3cc(Br)ccc3O)nnn2-c2nonc2N)CC1	–	–	64.2	–	–
Cc1cc(-c2nn(-c3ccccc3F)cc2CN2CCCC(CO)C2)c(C)s1 (stereo unspecified)	–	–	–	–	–
COc1cc(CCNc2ccc3nnc(-c4ccccc4)n3n2)cc(OC)c1OC	–	–	56.1	–	–
O=C(c1cc(-c2ccncc2)nc2ccc(Cl)cc12)N1CCN(Cc2ccc3c(c2)OCO3)CC1	–	–	–	–	–
CCC(NS(=O)(=O)c1ccc2c(c1)NC(=O)C(C)C(=O)N2)c1cccs1 (stereo unspecified)	–	–	–	–	–
O=C(CCc1nc2ccccc2c(=O)[nH]1)NCCN1C(=O)S/C(=C\c2ccc(OC(F)F)cc2)C1=O	–	–	69	–	–
Cc1c(-c2ccccc2)[n+](=O)c(-c2ccc(Br)cc2)c(C)n1[O-]	–	–	–	–	–
O=c1[nH]c2ccccc2c2ccc(Cl)cc12	–	–	–	–	–
Cc1ccccc1NC1=C/C(=N\S(=O)(=O)c2ccc(C(=O)O)cc2)c2ccccc2C1=O	–	–	–	–	9.7
O=C(NN=Cc1ccc(O)cc1O)c1ccccc1NS(=O)(=O)c1cccs1	–	–	51	–	–
COC(=O)c1c(NC(=O)Cc2ccccc2)sc(C)c1C	–	–	–	–	–
CCOc1ccc(C2NC(=O)NC(C)=C2[N+](=O)[O-])cc1OC (stereo unspecified)	–	–	–	–	–
Cc1cc(C)n(Cc2cc(C(=O)O)c3ccccc3n2)n1	–	–	–	–	–
O=c1[nH]nc(Cc2ccccc2)c2ccccc12	–	–	64	–	–
CC(=O)c1ccc(N2CCN(C(=O)c3cc(-c4cccnc4)nc4ccc(Br)cc34)CC2)cc1	–	–	53	–	–
O=C(Nc1cccc(-c2nc3ccccc3s2)c1)c1cc(-n2cnnc2)ccc1Cl	–	–	76	–	–
CCc1ccc(OCC(=O)Nc2nnc(C3CCCC3)s2)cc1	–	–	–	–	–
CCN(CC)S(=O)(=O)c1cccc(C(=O)N/N=C/c2ccccn2)c1	–	–	51.2	–	–
C[C@@H]1CN([C@@H](C)CO)C(=O)CCCn2nncc2CO[C@H]1CN(C)S(=O)(=O)c1cccs1	–	–	–	–	–
CCn1c(N2CCN(CC(=O)c3c(C)n(C)c4ccc(OC)cc34)CC2)nc2c1c(=O)[nH]c(=O)n2C	·	·	–	–	–
CCCCc1nnc(SCC(=O)Nc2nccs2)n1C	–	–	–	–	–
O=C1c2ccccc2NC(c2ccccc2O)N1O (stereo unspecified)	–	–	52.5	–	–
Oc1ccc(/C=N/Nc2cc(N3CCOCC3)nc(N3CCOCC3)n2)cc1O	–	–	53	–	–
CCOC(=O)Cc1n[nH]c(=O)c2ccccc12	–	–	69.3	–	–
O=Cc1c(-c2ccc(Cl)cc2)oc2ccc(O)cc12	·	·	–	–	–
SMILES	PKA-R2B activ	PKA-R1A act	H9c2 protect	Rin1 Abl inh	Tb MetRS inh
CC(=O)c1c(C)n(-c2cccc(Cl)c2)c2ccc(O)cc12	–	–	61.7	–	–
O=CNc1cc(-c2ccc(C(=O)NC3CC3)cc2)cn2c(-c3ccccc3)cnc12	·	·	72.4	–	–
O=C1CCC(C(=O)OCc2cc(=O)oc3ccc4ccccc4c23)=NN1	–	–	–	–	–
C/C(=N/NC(=O)c1cccs1)c1cccc(NC(=O)C2CC2)c1	–	–	58	–	–
C/C(=N\NC(=O)c1nnn(-c2nonc2N)c1CN1CCc2ccccc21)c1ccccc1O	–	–	58.0	–	–
O=C(N/N=C/c1ccccn1)c1cc([N+](=O)[O-])cc([N+](=O)[O-])c1	–	–	–	–	–
O=C(COc1cccc(NC(=O)c2cccc([N+](=O)[O-])c2)c1)c1ccc(F)cc1	–	–	78.5	–	–
COc1ccc(CC(=O)n2[nH]c(=O)c3ccccc3c2=O)cc1OC	–	–	–	–	–
Cc1ccc(C(=O)OCC(=O)Nc2ccc(Cl)cn2)s1	–	–	–	–	–
O=C(CCNC(=O)C1CCN(S(=O)(=O)c2ccc(F)cc2)CC1)Nc1nccs1	–	–	–	–	–
COc1ccc2[nH]c3c(c2c1)CCNC3=O	–	–	–	–	–
CCOC(=O)c1ccc(C(=S)N2CCCC2)cc1	–	–	–	–	–
CC(C)C(=O)NC(c1cccs1)c1cc([N+](=O)[O-])c2cccnc2c1O (stereo unspecified)	–	–	56	–	–
Nc1nc(-c2c[nH]c3ccccc23)cs1	–	–	49.3	–	–
CC(OC(=O)Cc1n[nH]c(=O)c2ccccc12)C(=O)Nc1cccc([N+](=O)[O-])c1 (stereo unspecified)	–	–	57.5	–	–
Cc1nc(OCc2ccccc2)c2ccccc2n1	–	–	51.0	–	–
Cc1cn(CCOc2ccc(Cl)cc2)c(=O)[nH]c1=O	–	–	–	–	–
Nc1nc(-c2ccc3c(c2)NC(=O)CO3)cs1	–	–	–	–	–
CC(OC(=O)CNC(=O)c1sc2ccccc2c1Cl)C(=O)NC1(C#N)CCCCC1 (stereo unspecified)	–	–	–	–	–
CC1CCC2(CC1)NC(=O)N(Cc1cccc(C(F)(F)F)c1)C2=O (stereo unspecified)	–	–	–	–	–
O=C(c1ccc(-n2cncn2)c([N+](=O)[O-])c1)N1CCN(S(=O)(=O)c2ccccc2F)CC1	–	–	–	–	–
CCN(CC(=O)NC1CCS(=O)(=O)C1)S(=O)(=O)c1ccccc1Cl (stereo unspecified)	–	–	–	–	–
CN(c1ccccc1)c1nc(N)c([N+](=O)[O-])c(NCCO)n1	–	–	–	–	–
COc1ccc(C(CC(=O)N2CCN(c3ccccc3)CC2)c2c(OC)cc(OC)c3ccc(=O)oc23)cc1 (stereo unspecified)	–	–	50.6	–	–
CCCC(=O)NC(=S)Nc1ccccc1F	–	–	–	6.3	–
CCn1c(=O)c(C(=O)NC(C)c2ccccc2)c(O)c2ccccc21 (stereo unspecified)	–	–	55.0	–	–
Cc1cc(C)n(CCN(C)C(=O)C2CCC(=O)N(CCc3cccc(F)c3)C2)n1 (stereo unspecified)	–	–	–	–	–

Compound activity as filed in PubChem.
